Bioassay records from PubChem.
PAFAH1B2 inh = PAFAH1B2 (human) inhibition. P68402. recombinant PAFAH1B2, FP-rhodamine activity probe, fluorescence polarization. inhibition, % at 3.39 µM. actives 1.2% (n = 340,000);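 active means inhibition above the mean of all tested compounds plus 3 SD, cut at about 24% in these data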;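 further: 0% = enzyme with DMSO and 100% = wells lacking PAFAH1B2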
PAFAH2 inh = inhibitors of human PAFAH2. Q99487. recombinant PAFAH2, FP-rhodamine activity probe, fluorescence polarization. inhibition, % at 3.39 µM. actives 0.99% (n = 340,000). AID 492956;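 active means inhibition above the mean over all tested compounds plus 3 SD, cut at about 30% in these data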;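 further: inhibitors block probe labeling of enzyme so polarization drops; 0% = enzyme with DMSO and 100% = wells lacking PAFAH2 protein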
PAFAH1B3 inh = inhibitors of human PAFAH1B3; recombinant PAFAH1B3, FP-rhodamine probe, fluorescence polarization; AID 492972; Q15102; actives 0.28% (n = 340,000); inhibition, % at 3.39 µM;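 active means inhibition above the screen-wide average of all tested compounds plus 3 SD, cut at about 25% in these data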;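 further: 0% = enzyme with DMSO only and 100% = wells lacking PAFAH1B3 protein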
Target sequence (Q15102 whole entry, looked up): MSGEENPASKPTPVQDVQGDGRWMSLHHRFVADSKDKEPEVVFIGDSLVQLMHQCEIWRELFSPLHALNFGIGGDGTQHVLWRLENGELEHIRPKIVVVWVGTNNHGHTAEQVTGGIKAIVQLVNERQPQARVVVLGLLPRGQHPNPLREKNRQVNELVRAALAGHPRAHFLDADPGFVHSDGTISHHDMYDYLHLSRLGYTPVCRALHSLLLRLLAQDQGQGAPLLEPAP
Apaf-1 inh = human Apaf-1 inhibition; O14727; reconstituted apoptosome caspase-3 activity, DEVD-Rh110 fluorescence; inhibition, % at 20 µM; actives 0.71% (n = 330,000); active means inhibition of at least 40% at 20 µM;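 further: plate controls were DMSO wells for no effect and DEVD-CHO caspase inhibitor wells for full effect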
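Material: biochemical Apaf-1 apoptosome reconstitution. Medium: Hepes buffer, pH 7.5. Also added: cytochrome c activation, bis-DEVD rhodamine 110 substrate. Timing: 30 min compound preincubation, 50 min activation, room temperature. Measured by: rhodamine 110 fluorescence at Ex 480/Em 540 nm.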
pPAFAH FP inh = pPAFAH (human) enzyme inhibition; Q13093; recombinant pPAFAH, FP-rhodamine probe fluorescence polarization; inhibition, % at 3.39 µM; actives 1.5% (n = 330,000);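 active means inhibition above the mean inhibition across the screen plus 3 SD, cut at about 25% in these data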;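 further: inhibitors block binding of the rhodamine activity-based probe so polarization drops; 0% = enzyme with DMSO and 100% = wells lacking pPAFAH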
Target sequence (Q13093 whole entry, looked up): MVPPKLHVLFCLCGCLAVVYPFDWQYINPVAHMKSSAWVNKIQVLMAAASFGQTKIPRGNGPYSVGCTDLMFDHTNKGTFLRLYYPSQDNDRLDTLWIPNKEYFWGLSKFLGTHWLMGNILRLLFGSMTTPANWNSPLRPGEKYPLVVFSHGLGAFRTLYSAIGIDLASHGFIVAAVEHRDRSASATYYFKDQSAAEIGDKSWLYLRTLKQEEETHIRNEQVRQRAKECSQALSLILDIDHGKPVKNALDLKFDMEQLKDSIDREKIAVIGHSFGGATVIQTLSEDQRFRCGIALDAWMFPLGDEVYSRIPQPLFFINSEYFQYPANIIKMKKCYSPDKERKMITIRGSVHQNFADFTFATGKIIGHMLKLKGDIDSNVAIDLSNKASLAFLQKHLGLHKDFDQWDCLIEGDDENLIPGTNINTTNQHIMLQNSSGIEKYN
Apaf-1 inh conf = Apaf-1 inhibition, single-dose confirmed; AID 504614; shares compounds with Apaf-1 inh; inhibition, % at 20 µM; reconstituted apoptosome, caspase-3 DEVD-Rh110 fluorescence; actives 25% (n = 1,800);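 active means mean inhibition of at least 40% at 20 µM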;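 further: plate controls were DMSO wells for no effect and DEVD-CHO caspase inhibitor control wells for full effect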
Rh110 quench = interferes with Rh110 fluorescence, flagging false Apaf-1 inhibitors; shares compounds with Apaf-1 inh; AID 504615; Rh110 fluorescence interference, quenched caspase reaction; activation (fluorescence interference), % at 20 µM; 1,800 tested, under 10 active;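 active means signal rise of 40% or more at 20 µM, treated as a fluorescence artifact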
Fluor interf inh = shows fluorescence interference in the Apaf-1 inhibitor assay format. IC50, µM. AID 588538. fluorescence interference counterscreen, Apaf-1 assay format. shares compounds with Apaf-1 inh. 460 tested, under 10 active; call rule not given here
Active calls of the source: *. In the library only some 3.1% were active in any assay of this set; here they are far more common.

Screening CC1(OC(=O)c2ccc(Cl)nc2)C(=O)C=C2C=C3CCCN3C=C2C1=O (stereo not drawn) returned PAFAH1B2 inh 11, PAFAH2 inh 12, PAFAH1B3 inh 14, Apaf-1 inh 44*, pPAFAH FP inh 15, Apaf-1 inh conf 40 and Rh110 quench 6.
`COCCNC(=O)CN1C(=O)NC2(CCOc3ccccc32)C1=O` (stereo not drawn) gave PAFAH1B2 inh 1, PAFAH2 inh -7, PAFAH1B3 inh 2, Apaf-1 inh 46*, pPAFAH FP inh -5, Apaf-1 inh conf 25 and Rh110 quench 1.
`COc1ccccc1/C=C/C=N/n1c(-c2ccco2)n[nH]c1=S` gave PAFAH1B2 inh 2, PAFAH2 inh 11, PAFAH1B3 inh 5, Apaf-1 inh -8 and pPAFAH FP inh 17.
Screening CCn1c(=O)cc(C(F)(F)F)[nH]c1=S returned PAFAH1B2 inh 2, PAFAH2 inh -2, PAFAH1B3 inh 0, Apaf-1 inh -10 and pPAFAH FP inh 0.
`Cc1cc2cc(CNC(=O)c3ccc(S(=O)(=O)N(C)C)cc3)ccc2n1C` gave PAFAH1B2 inh -1, PAFAH2 inh 4, PAFAH1B3 inh -1, Apaf-1 inh 45*, pPAFAH FP inh 9, Apaf-1 inh conf 9 and Rh110 quench 8.
`COc1cc2c(C#N)c(N3CCc4ccccc4C3)nc(N)c2c(N)n1` gave PAFAH1B2 inh 3, PAFAH2 inh 13, PAFAH1B3 inh 12, Apaf-1 inh 94*, pPAFAH FP inh 20, Apaf-1 inh conf 35 and Rh110 quench 8.
Screening CC[C@@H](C)[C@H](CNC)NC[C@@H](Cc1cccc2ccccc12)NCCc1cccc(C(F)(F)F)c1 returned PAFAH1B2 inh 2, PAFAH2 inh -5, PAFAH1B3 inh -5, Apaf-1 inh 70*, pPAFAH FP inh -6, Apaf-1 inh conf 48*, Rh110 quench 13 and Fluor interf inh >100.
Cc1oc2c(O)c(O)ccc2c(=O)c1-c1ccccc1 was read as PAFAH1B2 inh 9, PAFAH2 inh 11, PAFAH1B3 inh 7, Apaf-1 inh 12 and pPAFAH FP inh 19.
`COc1ccccc1OCC(=O)NCC1CCCN(C(=O)c2ccccc2SC)C1` (stereo not drawn) gave PAFAH1B2 inh 5, PAFAH2 inh 5, PAFAH1B3 inh 4, Apaf-1 inh 51*, pPAFAH FP inh 4, Apaf-1 inh conf 10 and Rh110 quench -1.
COC(=O)C1=C(C)N(Cc2ccccc2)C(=NCC(C)C)N[C@H]1c1cccc(F)c1 was read as PAFAH1B2 inh -3, PAFAH2 inh 3, PAFAH1B3 inh 7, Apaf-1 inh 44*, pPAFAH FP inh -1, Apaf-1 inh conf 5 and Rh110 quench -1.
CCCN(CC(=O)Nc1ccccc1C)C(=O)c1sc2ccccc2c1Cl was read as PAFAH1B2 inh 3, PAFAH2 inh -1, PAFAH1B3 inh 3, Apaf-1 inh 61*, pPAFAH FP inh 4, Apaf-1 inh conf 44*, Rh110 quench 12 and Fluor interf inh >100.
For Cc1[nH]n(-c2ccccc2)c(=O)c1C(=O)c1ccccc1 the results were PAFAH1B2 inh -5, PAFAH2 inh -1, PAFAH1B3 inh 12, Apaf-1 inh 61*, pPAFAH FP inh 4, Apaf-1 inh conf 18 and Rh110 quench 10.
COc1ccccc1NC(=O)CSc1nccn1Cc1ccccc1 was read as PAFAH1B2 inh 1, PAFAH2 inh -5, PAFAH1B3 inh 6, Apaf-1 inh 14 and pPAFAH FP inh 1.
For C/C=C(\C)C(=O)O[C@H](c1cc2ccc(=O)oc2cc1OC)[C@@H](O)C(C)(C)O the results were PAFAH1B2 inh 6, PAFAH2 inh -9, PAFAH1B3 inh 0, Apaf-1 inh 1 and pPAFAH FP inh 4.
Screening CCn1c(SCC(=O)N/N=C/C=C/c2ccco2)nnc1-c1ccccc1 returned PAFAH1B2 inh 3, PAFAH2 inh -2, PAFAH1B3 inh 0, Apaf-1 inh -3 and pPAFAH FP inh 10.
`CN(C)c1ccc(C(C(=O)NC2CCCCC2)N(Cc2ccco2)C(=O)c2snc(C(N)=O)c2N)cc1` (stereo not drawn) gave PAFAH1B2 inh 8, PAFAH2 inh 9, PAFAH1B3 inh 1, Apaf-1 inh 14 and pPAFAH FP inh 9.
O=C(c1cccc(S(=O)(=O)N2CCOCC2)c1)N(Cc1ccco1)Cc1cccs1 was read as PAFAH1B2 inh 1, PAFAH2 inh 0, PAFAH1B3 inh 3, Apaf-1 inh 7 and pPAFAH FP inh 2.
C[C@H](CO)N1C[C@H](C)[C@@H](CN(C)Cc2ccccc2)Oc2c(NC(=O)Cc3ccccc3)cccc2C1=O was read as PAFAH1B2 inh 13, PAFAH2 inh -4, PAFAH1B3 inh 4, Apaf-1 inh 22 and pPAFAH FP inh 1.
`CCCCCc1cc(=O)oc2c(C(CCN3CCCCC3)c3ccc4c(c3)OCO4)c(OC)cc(OC)c12` (stereo not drawn) gave PAFAH1B2 inh 5, PAFAH2 inh 1, PAFAH1B3 inh -15, Apaf-1 inh 66*, pPAFAH FP inh 1, Apaf-1 inh conf 39 and Rh110 quench 18.
Screening CCOC(=O)C1CCCN(C(=O)C(=O)c2cn(CC(=O)N3CCOCC3)c3ccccc23)C1 (stereo not drawn) returned PAFAH1B2 inh 4, PAFAH2 inh -4, PAFAH1B3 inh 5, Apaf-1 inh -3 and pPAFAH FP inh 2.
Screening CC(=O)[C@H]1CC[C@H]2[C@@H]3C=CC4=CC(=O)CC[C@@]4(C)[C@@H]3CC[C@]12C returned PAFAH1B2 inh 7, PAFAH2 inh 9, PAFAH1B3 inh 6, Apaf-1 inh -1 and pPAFAH FP inh 2.
For COC(=O)c1ccc(CNC(=O)COC(=O)c2cc(Cl)ccc2O)cc1 the results were PAFAH1B2 inh 3, PAFAH2 inh -1, PAFAH1B3 inh 8, Apaf-1 inh -8 and pPAFAH FP inh -2.
O=C(COC(=O)c1ccc[n+]([O-])c1)Nc1ccc([N+](=O)[O-])cc1C(F)(F)F was read as PAFAH1B2 inh 7, PAFAH2 inh 9, PAFAH1B3 inh 1, Apaf-1 inh -11 and pPAFAH FP inh 1.
For COC(=O)C1=C(C)N(Cc2ccccc2)C(=NCC(C)C)N[C@H]1c1cccc(C(F)(F)F)c1 the results were PAFAH1B2 inh 5, PAFAH2 inh 3, PAFAH1B3 inh 7, Apaf-1 inh 58*, pPAFAH FP inh -5, Apaf-1 inh conf 13 and Rh110 quench 4.
For Cc1ccc2nsnc2c1N the results were PAFAH1B2 inh -3, PAFAH2 inh 5, PAFAH1B3 inh 3, Apaf-1 inh -4 and pPAFAH FP inh 6.
For CCOC(=O)N1CCN(C(=O)COC(=O)CNC(=O)c2ccc(OCC)c(OCC)c2)CC1 the results were PAFAH1B2 inh 1, PAFAH2 inh 0, PAFAH1B3 inh 7 and Apaf-1 inh -2.
Screening COc1ccc(/C=N/Nc2cc(C)nc3ccccc23)cc1 returned PAFAH1B2 inh 4, PAFAH2 inh -6, PAFAH1B3 inh 6, Apaf-1 inh 38 and pPAFAH FP inh 5.
